One assay addresses T1, Histone deacetylase 11 (Homo sapiens, UniProt Q96DB2).
T1 sequence (Q96DB2 whole entry): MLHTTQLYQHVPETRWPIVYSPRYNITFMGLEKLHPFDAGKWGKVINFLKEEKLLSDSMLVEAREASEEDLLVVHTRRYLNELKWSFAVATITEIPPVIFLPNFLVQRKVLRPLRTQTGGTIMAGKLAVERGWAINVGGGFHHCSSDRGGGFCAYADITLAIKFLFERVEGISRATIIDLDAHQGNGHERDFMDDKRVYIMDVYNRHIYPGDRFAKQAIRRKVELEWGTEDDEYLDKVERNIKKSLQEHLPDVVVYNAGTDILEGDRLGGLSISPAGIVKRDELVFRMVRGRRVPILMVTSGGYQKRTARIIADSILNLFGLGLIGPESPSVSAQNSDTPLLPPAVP
In words: Inhibition of human HDAC11 by fluorescence assay.

In the next assay the target is T2, Histone deacetylase 8 (Homo sapiens, UniProt Q9BY41).
T2 sequence (Q9BY41 whole entry): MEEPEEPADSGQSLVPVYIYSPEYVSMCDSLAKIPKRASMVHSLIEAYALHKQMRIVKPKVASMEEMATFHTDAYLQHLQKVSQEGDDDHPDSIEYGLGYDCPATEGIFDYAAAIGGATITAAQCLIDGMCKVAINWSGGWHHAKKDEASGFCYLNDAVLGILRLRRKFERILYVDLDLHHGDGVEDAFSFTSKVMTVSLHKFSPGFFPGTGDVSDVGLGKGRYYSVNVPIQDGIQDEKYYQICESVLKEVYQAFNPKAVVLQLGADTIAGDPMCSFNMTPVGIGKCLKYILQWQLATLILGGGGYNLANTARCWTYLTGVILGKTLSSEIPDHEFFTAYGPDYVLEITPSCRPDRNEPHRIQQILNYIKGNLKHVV
Description: Inhibition of human HDAC8 by fluorescence assay.

In assay [1] the target is T3, Protein deacetylase HDAC6 (Homo sapiens, UniProt Q9UBN7).
T3 sequence (Q9UBN7 whole entry): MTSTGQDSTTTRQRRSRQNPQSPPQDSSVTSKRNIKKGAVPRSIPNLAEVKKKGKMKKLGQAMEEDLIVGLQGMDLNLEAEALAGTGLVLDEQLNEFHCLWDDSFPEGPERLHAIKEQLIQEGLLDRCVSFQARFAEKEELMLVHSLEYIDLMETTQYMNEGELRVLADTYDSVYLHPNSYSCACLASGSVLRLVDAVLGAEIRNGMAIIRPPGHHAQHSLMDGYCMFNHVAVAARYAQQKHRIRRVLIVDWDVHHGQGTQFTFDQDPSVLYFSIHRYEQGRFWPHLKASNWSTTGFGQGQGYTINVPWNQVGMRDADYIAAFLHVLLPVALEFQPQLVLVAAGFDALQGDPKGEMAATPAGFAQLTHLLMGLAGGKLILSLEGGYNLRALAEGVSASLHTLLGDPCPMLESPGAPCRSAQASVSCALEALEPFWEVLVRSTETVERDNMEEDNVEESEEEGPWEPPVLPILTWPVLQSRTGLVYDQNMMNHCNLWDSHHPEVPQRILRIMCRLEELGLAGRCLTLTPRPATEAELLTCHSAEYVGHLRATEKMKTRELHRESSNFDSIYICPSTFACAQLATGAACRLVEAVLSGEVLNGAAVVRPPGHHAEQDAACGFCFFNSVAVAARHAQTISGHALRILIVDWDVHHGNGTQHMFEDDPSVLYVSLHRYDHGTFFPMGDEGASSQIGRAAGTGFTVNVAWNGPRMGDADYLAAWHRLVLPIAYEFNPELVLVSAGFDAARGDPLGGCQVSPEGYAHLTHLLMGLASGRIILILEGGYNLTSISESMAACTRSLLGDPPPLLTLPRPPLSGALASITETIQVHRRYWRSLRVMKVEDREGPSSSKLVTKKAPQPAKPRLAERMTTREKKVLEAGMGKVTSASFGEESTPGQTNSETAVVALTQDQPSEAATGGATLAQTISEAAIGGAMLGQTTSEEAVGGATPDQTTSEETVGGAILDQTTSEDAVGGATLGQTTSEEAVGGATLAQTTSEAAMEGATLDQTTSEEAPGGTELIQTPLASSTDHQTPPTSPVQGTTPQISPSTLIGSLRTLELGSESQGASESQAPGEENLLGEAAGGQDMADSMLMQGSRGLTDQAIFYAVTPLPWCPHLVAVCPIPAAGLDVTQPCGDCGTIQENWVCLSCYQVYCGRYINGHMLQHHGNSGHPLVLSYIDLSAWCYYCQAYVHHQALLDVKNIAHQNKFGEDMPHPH
Description: Inhibition of human HDAC6 by fluorescence assay.

For a further assay, the target named is Histone deacetylase 5 (Homo sapiens, UniProt Q9UQL6). In words: Inhibition of human HDAC5 by fluorescence assay.
A further assay addresses Histone deacetylase 4 (Homo sapiens, UniProt P56524). Description: Inhibition of human HDAC4 by fluorescence assay.
The target of the next assay is Histone deacetylase 2 (Homo sapiens, UniProt Q92769). In words: Inhibition of human HDAC2 by fluorescence assay.
A further assay addresses Histone deacetylase 1 (Homo sapiens, UniProt Q13547). Description: Inhibition of human HDAC1 by fluorescence assay.
Assay [2] deals with Histone deacetylase. In words: Inhibition of HDAC in cisplatin resistant human KYSE-510 cells after 18 hrs by fluorescence assay. Type of assay: cell-based.
For assay [3], the target named is Histone deacetylase. In words: Inhibition of HDAC in cisplatin sensitive human KYSE-510 cells after 18 hrs by fluorescence assay. The format is cell-based.
Assay [4] concerns the target Histone deacetylase. In words: Inhibition of HDAC in cisplatin resistant human CAL27 cells after 18 hrs by fluorescence assay. The format is cell-based. The settings on record: cal-27.
Assay [5] deals with Histone deacetylase. Description: Inhibition of HDAC in cisplatin sensitive human CAL27 cells after 18 hrs by fluorescence assay. The format is cell-based. The settings on record: cal-27.
The target of assay [6] is Histone deacetylase. In words: Inhibition of HDAC in cisplatin resistant human MDA-MB-231 cells after 18 hrs by fluorescence assay. Type of assay: cell-based.
Assay [7] addresses Histone deacetylase. Description: Inhibition of HDAC in cisplatin sensitive human MDA-MB-231 cells after 18 hrs by fluorescence assay. The format is cell-based.
Assay [8] relates to KYSE-510. In words: Cytotoxicity against cisplatin sensitive human KYSE-510 cells after 72 hrs by MTT assay. The settings on record: KYSE-510, 72 h. The format is functional, cell-based. In general terms: Tetrazolium dyes change colour on reduction, which living cells bring about.
The subject of assay [9] is KYSE-510. Description: Cytotoxicity against cisplatin resistant human KYSE-510 cells after 72 hrs by MTT assay. The format is functional, cell-based. As to conditions: KYSE-510, 72 h.
For assay [10], the system named is CAL-27. In words: Cytotoxicity against cisplatin resistant human CAL27 cells after 72 hrs by MTT assay. The settings on record: CAL-27, 72 h. The format is functional, cell-based.
Assay [11] relates to CAL-27. Description: Cytotoxicity against cisplatin sensitive human CAL27 cells after 72 hrs by MTT assay. Type of assay: functional, cell-based. As to conditions: CAL-27, 72 h.
Assay [12] relates to MDA-MB-231. Description: Cytotoxicity against cisplatin resistant human MDA-MB-231 cells after 72 hrs by MTT assay. As to conditions: MDA-MB-231, 72 h. The format is functional, cell-based.
Assay [13] has as its system MDA-MB-231. In words: Cytotoxicity against cisplatin sensitive human MDA-MB-231 cells after 72 hrs by MTT assay. Type of assay: functional, cell-based. As to conditions: MDA-MB-231, 72 h. The gist of the method:
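MDA-MB-231 (parental), 10 000 cells/well, in DMEM with 15% FCS at 37 °C, 5% CO2. Compounds added 24 h after seeding for 72 h. MTT (5 mg/mL in PBS) was added, formazan dissolved in DMSO, absorbance read at 544 and 690 nm. IC50 from four-parameter logistic fit of ≥3 experiments in triplicate.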

Assay [14] has as its target Histone deacetylase. Description: Inhibition of HDAC in cisplatin resistant human A2780 cells after 18 hrs by fluorescence assay. The format is cell-based.
Assay [15] has as its target Histone deacetylase. In words: Inhibition of HDAC in human A2780 cells after 18 hrs by fluorescence assay. Type of assay: cell-based.
A further assay relates to A2780. Description: Cytotoxicity against human A2780 cells after 72 hrs by MTT assay. As to conditions: A2780, 72 h. The format is functional, cell-based.
Assay [16] has as its system A2780 CisR (Homo sapiens). Description: cells. As to conditions: 72 h.

IC50 data for two molecules are collected here from ChEMBL document CHEMBL2311425, “Histone deacetylase (HDAC) inhibitors with a novel connecting unit linker region reveal a selectivity profile for HDAC4 and HDAC5 with improved activity against chemoresistant cancer cells” (J Med Chem, 2013).

Usually IC50 stands for the midpoint of a concentration-inhibition curve. Read a low IC50 as inhibition by little substance.

Molecules are shown by their SMILES.

Sequence of Histone deacetylase 2 (Q92769 whole entry): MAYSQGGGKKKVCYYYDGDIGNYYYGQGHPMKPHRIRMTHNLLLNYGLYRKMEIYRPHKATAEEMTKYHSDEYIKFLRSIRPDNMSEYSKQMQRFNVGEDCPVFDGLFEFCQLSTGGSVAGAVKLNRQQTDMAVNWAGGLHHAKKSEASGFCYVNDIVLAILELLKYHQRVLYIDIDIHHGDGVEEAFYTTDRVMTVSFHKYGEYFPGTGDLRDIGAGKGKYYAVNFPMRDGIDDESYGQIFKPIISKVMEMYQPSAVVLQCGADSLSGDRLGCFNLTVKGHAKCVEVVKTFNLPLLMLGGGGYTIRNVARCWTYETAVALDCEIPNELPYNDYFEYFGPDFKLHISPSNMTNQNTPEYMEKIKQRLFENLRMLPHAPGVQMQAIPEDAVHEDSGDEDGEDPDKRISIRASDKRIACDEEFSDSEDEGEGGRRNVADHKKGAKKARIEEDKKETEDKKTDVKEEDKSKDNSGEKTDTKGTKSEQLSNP
Sequence of Histone deacetylase 4 (P56524 whole entry): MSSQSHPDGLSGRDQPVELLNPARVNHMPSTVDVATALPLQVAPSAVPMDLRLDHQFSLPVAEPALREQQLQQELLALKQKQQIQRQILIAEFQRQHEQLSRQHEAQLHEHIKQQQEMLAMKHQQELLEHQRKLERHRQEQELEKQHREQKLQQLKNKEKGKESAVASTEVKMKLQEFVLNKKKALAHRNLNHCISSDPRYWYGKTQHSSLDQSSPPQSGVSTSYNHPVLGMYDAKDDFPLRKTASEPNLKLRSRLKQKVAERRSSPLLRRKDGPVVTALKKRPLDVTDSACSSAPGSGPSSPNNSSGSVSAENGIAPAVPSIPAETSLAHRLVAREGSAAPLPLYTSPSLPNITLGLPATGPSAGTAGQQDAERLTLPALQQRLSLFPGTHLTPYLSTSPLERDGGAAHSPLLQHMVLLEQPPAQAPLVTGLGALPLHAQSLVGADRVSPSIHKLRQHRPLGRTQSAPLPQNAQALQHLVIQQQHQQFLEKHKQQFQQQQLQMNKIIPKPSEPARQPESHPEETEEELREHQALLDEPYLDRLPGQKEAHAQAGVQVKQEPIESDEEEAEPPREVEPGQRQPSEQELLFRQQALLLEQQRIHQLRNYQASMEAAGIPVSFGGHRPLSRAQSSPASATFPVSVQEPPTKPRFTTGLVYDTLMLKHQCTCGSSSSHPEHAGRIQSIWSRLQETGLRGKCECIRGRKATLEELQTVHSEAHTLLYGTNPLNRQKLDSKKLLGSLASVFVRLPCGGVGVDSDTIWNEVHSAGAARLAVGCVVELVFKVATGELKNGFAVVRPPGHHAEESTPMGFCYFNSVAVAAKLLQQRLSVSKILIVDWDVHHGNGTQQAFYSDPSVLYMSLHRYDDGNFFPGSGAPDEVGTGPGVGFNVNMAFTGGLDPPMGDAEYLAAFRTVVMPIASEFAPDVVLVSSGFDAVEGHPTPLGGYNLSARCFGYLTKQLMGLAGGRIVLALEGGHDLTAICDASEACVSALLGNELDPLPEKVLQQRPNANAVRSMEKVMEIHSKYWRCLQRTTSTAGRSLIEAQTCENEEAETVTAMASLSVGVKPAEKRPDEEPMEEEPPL
Sequence of Histone deacetylase 5 (Q9UQL6 whole entry): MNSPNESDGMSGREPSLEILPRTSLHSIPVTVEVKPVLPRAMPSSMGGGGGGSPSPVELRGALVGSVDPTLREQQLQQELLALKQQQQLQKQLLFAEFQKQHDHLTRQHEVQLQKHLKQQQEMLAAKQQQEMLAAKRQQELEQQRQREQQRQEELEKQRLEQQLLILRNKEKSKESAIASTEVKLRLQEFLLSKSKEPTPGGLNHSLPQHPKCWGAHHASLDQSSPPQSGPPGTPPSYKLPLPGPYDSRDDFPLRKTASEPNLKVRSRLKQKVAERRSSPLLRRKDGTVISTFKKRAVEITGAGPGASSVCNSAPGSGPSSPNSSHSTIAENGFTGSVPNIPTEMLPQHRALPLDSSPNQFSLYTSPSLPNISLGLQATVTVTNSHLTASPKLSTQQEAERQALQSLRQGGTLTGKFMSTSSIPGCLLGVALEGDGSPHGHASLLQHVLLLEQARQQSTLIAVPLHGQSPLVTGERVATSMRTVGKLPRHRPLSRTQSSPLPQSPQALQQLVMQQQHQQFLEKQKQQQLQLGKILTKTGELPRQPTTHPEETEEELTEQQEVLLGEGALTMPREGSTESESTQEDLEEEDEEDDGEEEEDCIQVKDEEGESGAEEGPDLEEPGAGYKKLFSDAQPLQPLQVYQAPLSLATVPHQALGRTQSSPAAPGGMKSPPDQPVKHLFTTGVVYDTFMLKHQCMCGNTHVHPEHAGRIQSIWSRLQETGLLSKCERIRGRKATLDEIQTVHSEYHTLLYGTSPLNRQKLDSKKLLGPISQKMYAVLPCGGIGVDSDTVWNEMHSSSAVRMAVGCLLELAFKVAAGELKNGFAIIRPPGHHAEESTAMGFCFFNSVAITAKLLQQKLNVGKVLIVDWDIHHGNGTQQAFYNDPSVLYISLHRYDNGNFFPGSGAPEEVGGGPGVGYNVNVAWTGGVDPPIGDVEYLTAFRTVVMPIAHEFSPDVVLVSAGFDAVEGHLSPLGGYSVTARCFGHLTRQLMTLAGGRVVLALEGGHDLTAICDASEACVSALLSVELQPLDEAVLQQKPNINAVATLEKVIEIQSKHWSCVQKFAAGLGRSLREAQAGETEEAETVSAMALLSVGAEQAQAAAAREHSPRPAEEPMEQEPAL
Sequence of Histone deacetylase 1 (Q13547 whole entry): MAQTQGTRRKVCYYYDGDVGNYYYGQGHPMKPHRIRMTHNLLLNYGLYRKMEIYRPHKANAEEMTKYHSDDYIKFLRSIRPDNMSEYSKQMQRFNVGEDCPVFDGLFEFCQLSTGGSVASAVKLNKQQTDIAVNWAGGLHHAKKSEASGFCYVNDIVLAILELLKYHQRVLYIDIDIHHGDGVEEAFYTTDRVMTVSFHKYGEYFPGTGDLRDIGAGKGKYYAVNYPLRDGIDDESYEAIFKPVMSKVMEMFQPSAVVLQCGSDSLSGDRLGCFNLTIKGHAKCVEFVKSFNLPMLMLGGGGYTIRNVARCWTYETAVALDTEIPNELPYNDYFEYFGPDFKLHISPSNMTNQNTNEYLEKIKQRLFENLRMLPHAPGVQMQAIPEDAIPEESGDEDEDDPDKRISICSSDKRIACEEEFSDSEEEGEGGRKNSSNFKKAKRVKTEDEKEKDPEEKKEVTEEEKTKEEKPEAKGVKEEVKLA

For the molecule `Cc1cccc(C(=O)NOCCCCCC(=O)NO)c1`, the IC50 on Histone deacetylase 11 came out at 2.14 µM; at Histone deacetylase 8, 1.04 µM; in [1], 0.0269 µM; on Histone deacetylase 5, 0.00231 µM; on Histone deacetylase 4, 0.0163 µM; at Histone deacetylase 2, 1.39 µM. Moreover, the IC50 came out at 0.341 µM against Histone deacetylase 1; 1.13 µM against Histone deacetylase [2]; 2.62 µM at Histone deacetylase [3]; 0.88 µM on Histone deacetylase [4]; 1 µM at Histone deacetylase [5]; 1.28 µM on Histone deacetylase [6]. In addition, the IC50 amounted to 1.41 µM against Histone deacetylase [7]; 8.19 µM in the assay with KYSE-510 [8]; 8.21 µM with KYSE-510 [9]; 3.72 µM in the assay with CAL-27 [10]; 2.97 µM with CAL-27 [11]; 3.81 µM with MDA-MB-231 [12]. Further, the IC50 in the assay on MDA-MB-231 [13] worked out at 2.79 µM; at Histone deacetylase [14] it was 0.9 µM; at Histone deacetylase [15], 1.58 µM; with A2780, 2.1 µM; in assay [16], 2.25 µM.
As to `Cc1ccc(C(=O)NOCCCCCC(=O)NO)cc1C`, the IC50 against Histone deacetylase 11 came out at 0.997 µM; on Histone deacetylase 8, 0.833 µM; in assay [1], 0.0181 µM; against Histone deacetylase 5, 0.0334 µM; on Histone deacetylase 4, 0.0826 µM; against Histone deacetylase 2 it was 0.944 µM. In addition, the IC50 was determined as 0.32 µM at Histone deacetylase 1; 1.1 µM against Histone deacetylase [2]; 2.82 µM against Histone deacetylase [3]; 0.91 µM against Histone deacetylase [4]; 1.1 µM at Histone deacetylase [5]; 1.66 µM on Histone deacetylase [6]. The IC50 was 1.57 µM on Histone deacetylase [7]; 10 µM in the assay on KYSE-510 [8]; 9.46 µM in the assay on KYSE-510 [9]; 4.31 µM in the assay on CAL-27 [10]; 2.9 µM in the assay on CAL-27 [11]; 3.77 µM with MDA-MB-231 [12]. The IC50 was determined as 2.77 µM in the assay with MDA-MB-231 [13]; 0.88 µM against Histone deacetylase [14]; 1.61 µM against Histone deacetylase [15]; 1.54 µM with A2780; 1.78 µM in assay [16].
